Measured values: ChEMBL document CHEMBL4152211, “Discovery of novel Methylsulfonyl phenyl derivatives as potent human Cyclooxygenase-2 inhibitors with effective anticonvulsant action: Design, synthesis, in-silico, in-vitro and in-vivo evaluation” (Eur J Med Chem, 2018)
Active and inactive are the calls of the source. The rule behind the calls is not given here.

Legend:
Rattus norvegicus [1] = experiment: Antiepileptic activity in rat model of PTZ-induced epileptiogenesis kindling model assessed as decrease of seizure severity at 30 mg/kg, ip measured up to 28 days; type: functional, organism-based
Method in brief: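 Adult male Wistar rats receive PTZ 40 mg/kg i.p. on alternate days for 28 days plus daily i.p. treatment. After each PTZ injection, rats are observed singly for 45 min and scored on the revised Racine scale (stages to 6). Group mean score per week, ±S.D. Statistics are repeated-measures ANOVA with Tukey's test.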

Mus musculus [2] = experiment: Anticonvulsant activity in Swiss albino mouse assessed as protection against subcutaneous pentylenetetrazole-induced seizures at 30 mg/kg, ip administered 0.5 hrs prior to PTZ challenge and measured after 30 mins; type: functional
Method in brief: (§1)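 Male Swiss Albino mice (25–30 g), 6 per group, dosed i.p. with drugs in sterile saline, then challenged with PTZ 85 mg/kg s.c. (CD97), given at 10 ml/kg, 0.5 h or 4 h later. Each animal is observed singly for seizures. Protection is scored as protected/total animals.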

Rattus norvegicus [3] = experiment: Toxicity in Wistar rat assessed as RBC level at 200 mg/kg, po for 14 days (reference value: 8.19 +/- 0.648 10^6/mm3); type: organism-based; conditions: in vivo, 336 h
Mus musculus [4] = experiment: Anticonvulsant activity in Swiss albino mouse assessed as protection against subcutaneous pentylenetetrazole-induced seizures at 100 mg/kg, ip administered 0.5 hrs prior to PTZ challenge and measured after 30 mins; type: functional; method in brief: as §1
Rattus norvegicus [5] = experiment: Anxiolytic activity in ip dosed PTZ-kindled Wistar rat assessed as time spent in dark zone by light-dark test (reference value: 96.9 +/- 1.25%); type: functional
Mus musculus [6] = experiment: Anticonvulsant activity in Swiss albino mouse assessed as protection against subcutaneous pentylenetetrazole-induced seizures at 30 mg/kg, ip administered 4 hrs prior to PTZ challenge and measured after 30 mins; type: functional; method in brief: as §1
Mus musculus [7] = experiment: Anticonvulsant activity in Swiss albino mouse assessed as protection against subcutaneous pentylenetetrazole-induced seizures at 300 mg/kg, ip administered 0.5 hrs prior to PTZ challenge and measured after 30 mins; type: functional; method in brief: as §1
Rattus norvegicus [8] = experiment: Toxicity in Wistar rat assessed as effect on calcium level at 200 mg/kg, po for 14 days; type: organism-based; conditions: in vivo, 336 h
Rattus norvegicus [9] = experiment: Toxicity in Wistar rat assessed as effect on uric acid level at 200 mg/kg, po for 14 days; type: organism-based; conditions: in vivo, 336 h
Method in brief: (§2)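 Normal Wistar rats are given 200 mg/kg orally for 14 days, with vehicle-treated controls. Serum liver markers (SGOT, SGPT, ALP, total protein, total bilirubin) and renal markers (urea, creatinine, uric acid) are then measured, mean ± S.D.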

Mus musculus [10] = experiment: Anticonvulsant activity in Swiss albino mouse assessed as protection against subcutaneous pentylenetetrazole-induced seizures at 5 mg/kg, ip administered 6 hrs prior to PTZ challenge and measured after 30 mins; type: functional; conditions: in the assay text read “30 mg/kg” for “5 mg/kg”
Method in brief: (§3)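 Mice get a single i.p. dose, then PTZ 85 mg/kg s.c. at 0.5, 1, 2, 3, 4 or 6 h after dosing. Seizure protection is recorded at each interval as percentage of six Swiss Albino mice protected.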

Rattus norvegicus [11] = experiment: Toxicity in Wistar rat assessed as effect on total bilirubin level at 200 mg/kg, po for 14 days; type: organism-based; conditions: in vivo, 336 h; method in brief: as §2
Rattus norvegicus [12] = experiment: Toxicity in Wistar rat assessed as effect on sodium level at 200 mg/kg, po for 14 days; type: organism-based; conditions: in vivo, 336 h
Rattus norvegicus [13] = experiment: Toxicity in Wistar rat assessed as eosinophil level at 200 mg/kg, po for 14 days (reference value: 2.67 +/- 0.58%); type: organism-based; conditions: in vivo, 336 h
[14] = biological target: T1, Prostaglandin G/H synthase 2 (Homo sapiens) (UniProt P35354); experiment: Inhibition of human recombinant COX2 at 10 uM using arachidonic acid as substrate preincubated for 5 mins followed by substrate addition and measured after 2 mins by ADPH probe-based fluorescence assay relative to control
T1 sequence (whole entry): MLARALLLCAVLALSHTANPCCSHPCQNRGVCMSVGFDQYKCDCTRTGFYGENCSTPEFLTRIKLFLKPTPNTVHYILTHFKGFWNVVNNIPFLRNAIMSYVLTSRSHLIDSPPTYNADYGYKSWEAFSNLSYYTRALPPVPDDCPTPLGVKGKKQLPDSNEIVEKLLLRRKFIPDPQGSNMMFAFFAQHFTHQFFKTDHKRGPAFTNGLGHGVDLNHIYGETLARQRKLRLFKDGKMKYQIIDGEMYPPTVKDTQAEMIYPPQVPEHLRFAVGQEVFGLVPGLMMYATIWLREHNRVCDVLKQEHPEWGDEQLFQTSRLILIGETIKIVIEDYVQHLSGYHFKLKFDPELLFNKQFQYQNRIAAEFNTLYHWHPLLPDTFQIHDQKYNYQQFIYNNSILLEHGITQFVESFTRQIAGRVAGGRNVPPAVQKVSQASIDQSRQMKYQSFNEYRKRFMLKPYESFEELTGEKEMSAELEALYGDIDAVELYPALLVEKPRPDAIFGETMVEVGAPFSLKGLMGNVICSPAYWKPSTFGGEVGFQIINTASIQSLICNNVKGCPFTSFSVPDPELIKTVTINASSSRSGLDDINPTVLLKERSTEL
Method in brief: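 Kit assay in 100 mM Tris-HCl pH 8.0. Enzyme, heme and inhibitor (DMSO stocks) are incubated 5 min at room temperature. ADPH is added, then arachidonic acid starts the reaction. After 2 min, fluorescence is read at ex 535/em 590 nm. Percent inhibition is taken versus the 100% activity well, background wells included. IC50 is derived from percentage inhibition, mean of three independent experiments.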

Rattus norvegicus [15] = experiment: Toxicity in Wistar rat assessed as platelet level at 200 mg/kg, po for 14 days (reference value: 1119 +/- 142.9 10^3/mm3); type: organism-based; conditions: in vivo, 336 h
Rattus norvegicus [16] = experiment: Toxicity in Wistar rat assessed as effect on phosphorous level at 200 mg/kg, po for 14 days; type: organism-based; conditions: in vivo, 336 h
Rattus norvegicus [17] = experiment: Toxicity in Wistar rat assessed as effect on potassium level at 200 mg/kg, po for 14 days; type: organism-based; conditions: in vivo, 336 h
Rattus norvegicus [18] = experiment: Toxicity in Wistar rat assessed as effect on chloride level at 200 mg/kg, po for 14 days; type: organism-based; conditions: in vivo, 336 h
Rattus norvegicus [19] = experiment: Toxicity in Wistar rat assessed as effect on SGOT level at 200 mg/kg, po for 14 days; type: organism-based; conditions: in vivo, 336 h; method in brief: as §2
Mus musculus [20] = experiment: Anticonvulsant activity in Swiss albino mouse assessed as protection against subcutaneous pentylenetetrazole-induced seizures at 300 mg/kg, ip administered 4 hrs prior to PTZ challenge and measured after 30 mins; type: functional; method in brief: as §1
Rattus norvegicus [21] = experiment: Cognitive enhancing effect in ip dosed PTZ-kindled rat assessed as decrease in ratio of second interaction trial to first interaction time by social recognition test (reference value: 0.928 +/- 0.234); type: functional
Rattus norvegicus [22] = experiment: Toxicity in Wistar rat assessed as lymphocyte level at 200 mg/kg, po for 14 days (reference value: 77.33 +/- 2.08%); type: organism-based; conditions: in vivo, 336 h
Rattus norvegicus [23] = experiment: Toxicity in Wistar rat assessed as TLC level at 200 mg/kg, po for 14 days (reference value: 7.23 +/- 1 10^3/mm3); type: organism-based; conditions: in vivo, 336 h
Rattus norvegicus [24] = experiment: Toxicity in Wistar rat assessed as effect on total protein level at 200 mg/kg, po for 14 days; type: organism-based; conditions: in vivo, 336 h; method in brief: as §2
Mus musculus [25] = experiment: Anticonvulsant activity in Swiss albino mouse assessed as protection against subcutaneous pentylenetetrazole-induced seizures at 5 mg/kg, ip administered 3 hrs prior to PTZ challenge and measured after 30 mins; type: functional; conditions: in the assay text read “30 mg/kg” for “5 mg/kg”; method in brief: as §3

Q: How did the Activity (Rattus norvegicus [1]) turn out when Cc1ccc(NC(=S)NNC(=O)Nc2ccc(S(C)(=O)=O)cc2)cc1 was run?
A: Its Activity is “Active”.

Q: And the Activity (Mus musculus [2])?
A: Its Activity is 83%.

Q: What about the Activity (Rattus norvegicus [3]) of the same compound?
A: Its Activity is 7.34 ×10⁶ /mm3.

Q: What about the Activity (Mus musculus [4]) of the same compound?
A: Its Activity is 67%.

Q: What about the Activity (Rattus norvegicus [5]) of the same compound?
A: The Activity was 86.6%.

Q: What about the Activity (Mus musculus [6]) of the same compound?
A: Its Activity is 83%.

Q: And the Activity (Mus musculus [7])?
A: The Activity was 83%.

Q: And the Activity (Rattus norvegicus [8])?
A: The Activity was “Non-Toxic”.

Q: And the Activity (Rattus norvegicus [9])?
A: The Activity was “Non-Toxic”.

Q: What about the Activity (Mus musculus [10]) of the same compound?
A: The Activity was 67%.

Q: What about the Activity (Rattus norvegicus [11]) of the same compound?
A: The Activity was “Non-Toxic”.

Q: What about the Activity (Rattus norvegicus [12]) of the same compound?
A: The Activity was “Non-Toxic”.

Q: What about the Activity (Rattus norvegicus [13]) of the same compound?
A: Its Activity is 2.5%.

Q: And the inhibition [14]?
A: Its inhibition is 75%.

Q: What about the Activity (Rattus norvegicus [15]) of the same compound?
A: The Activity was 990 ×10³ /mm3.

Q: What about the Activity (Rattus norvegicus [16]) of the same compound?
A: Its Activity is “Non-Toxic”.

Q: What about the Activity (Rattus norvegicus [17]) of the same compound?
A: Its Activity is “Non-Toxic”.

Q: What about the Activity (Rattus norvegicus [18]) of the same compound?
A: The Activity was “Non-Toxic”.

Q: And the Activity (Rattus norvegicus [19])?
A: Its Activity is “Non-Toxic”.

Q: What about the Activity (Mus musculus [20]) of the same compound?
A: Its Activity is 83%.

Q: And the Ratio (Rattus norvegicus [21])?
A: The Ratio was 0.561.

Q: And the Activity (Rattus norvegicus [22])?
A: Its Activity is 73%.

Q: What about the Activity (Rattus norvegicus [23]) of the same compound?
A: Its Activity is 6.25 ×10³ /mm3.

Q: And the Activity (Rattus norvegicus [24])?
A: Its Activity is “Non-Toxic”.

Q: And the Activity (Mus musculus [25])?
A: The Activity was 83%.
